The values that follow come from ChEMBL document CHEMBL1136968, “Structurally simple inhibitors of lanosterol 14alpha-demethylase are efficacious in a rodent model of acute Chagas disease” (J Med Chem, 2009).

Series [1] deals with Trypanosoma cruzi. Description: Antitrypanosomal activity against Trypanosoma cruzi Tulahuen amastigotes in mouse 3T3 cells by beta-galactosidase reporter gene assay. The class given is functional, organism-based. The note with it: NIH3T3. The gist of the method:
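Tulahuen strain (TCII lineage) grown as intracellular amastigotes in murine 3T3 fibroblasts in 96-well plates. EC50 determined from triplicate screens. Standard errors within assays stayed below 15%.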
A general note: Reporter assays use an easily measured gene product as a stand-in for the process of interest.

Series [2] deals with Trypanosoma cruzi. Kind of series: Antitrypanosomal activity against Trypanosoma cruzi Tulahuen infected BALB/c mouse model of acute Chagas disease assessed as parasitemia burden in blood at 20 mg/kg, po administered twice daily 7 days after parasite infection for 21 days measured 100 days postinfection by PCR assay relative to untreated control. Set-up: dose 20 mg/kg. It is filed as functional, organism-based. The gist of the method: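 Female BALB/c mice (7–8 wk) infected s.c. with 1 × 10^4 Tulahuen trypomastigotes; blood parasites seen by day 7. Groups of 6 dosed by oral gavage twice daily, days 7–27, in 20% (w/v) hydroxypropyl beta-cyclodextrin vehicle. Vehicle group as control. Mice sacrificed at day 100; 200 µL whole blood tested by PCR for T. cruzi; scored as positive mice per group.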

Series [3] can be described thus: Cmax in Trypanosoma cruzi infected BALB/c mouse model of acute Chagas disease at 50 mg/kg, po administered as single dose. Set-up: dose 50 mg/kg, route oral. The following applies: in vivo. The class given is ADME, organism-based. Summed up:
(§1)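 BALB/c females, 7–8 weeks, ~20 g, groups of three; single oral gavage at 50 mg/kg, given as a 10 mg/ml suspension in 20% (w/v) hydroxypropyl beta-cyclodextrin, 100 µL. Tail blood (40 µL) taken at timed intervals into heparinized capillaries. Plasma was separated, frozen and analysed later. Sampling ran to 5 hr. Values are averages from 3 mice.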

The test system of series [4] is Mus musculus. Description: Toxicity in Trypanosoma cruzi Tulahuen infected BALB/c mouse model of acute Chagas disease assessed as incidence of side effects at 50 mg/kg, po administered twice daily 7 days after parasite infection for 21 days. Set-up: dose 50 mg/kg, route oral. The following applies: in vivo. The class given is organism-based. The gist of the method:
(§2)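 BALB/c females, 7–8 weeks, infected subcutaneously with 1 × 10^4 Tulahuen trypomastigotes; all were parasitemic by day 7. Groups of 6 were dosed by oral gavage twice daily on days 7–27 in 20% (w/v) hydroxypropyl beta-cyclodextrin, 100 µL per dose; vehicle group as control. Parasitemia was counted in 5 µL tail blood over 50 high-power fields through day 97. At day 100, 200 µL whole blood was tested by PCR.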

Series [5] can be described thus: AUC (0 to 5 hrs) in Trypanosoma cruzi infected BALB/c mouse model of acute Chagas disease at 50 mg/kg, po administered as single dose. It is filed as ADME, organism-based. Set-up: dose 50 mg/kg, route oral. The note with it: in vivo. The gist of the method:
as §1

The target in series [6] is Sterol 14-alpha demethylase (Trypanosoma cruzi (strain CL Brener)) (UniProt Q7Z1V1). Kind of series: Binding affinity to Trypanosoma cruzi lanosterol 14-alpha-demethylase expressed in Escherichia coli assessed as enzyme spectral change by difference spectroscopy.
Series [7] deals with Mus musculus. Description: Toxicity in Trypanosoma cruzi Tulahuen infected BALB/c mouse model of acute Chagas disease assessed as mouse survival at 50 mg/kg, po administered twice daily 7 days after parasite infection for 21 days measured 100 days postinfection. The class given is organism-based. Also noted: dose 50 mg/kg, route oral. The note with it: in vivo, 2400 h. The gist of the method:
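Subcutaneous infection of female BALB/c mice (7–8 wk) with 1 × 10^4 Tulahuen trypomastigotes. Groups of 6 given oral gavage twice daily, days 7–27, in 20% (w/v) hydroxypropyl beta-cyclodextrin. Parasitemia followed by counting 50 high-power fields of 5 µL tail blood through day 97. Pre-morbid mice euthanized; survival and side effects recorded to termination at day 100.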

Series [8] addresses Sterol 14-alpha demethylase (Trypanosoma cruzi (strain CL Brener), UniProt Q7Z1V1). Kind of series: Binding affinity to Trypanosoma cruzi lanosterol 14-alpha-demethylase expressed in Escherichia coli assessed as equilibrium dissociation constant for enzyme-inhibitor complex by difference spectroscopy.
Series [9] in a line: Tmax in Trypanosoma cruzi infected BALB/c mouse model of acute Chagas disease at 50 mg/kg, po administered as single dose. The following applies: in vivo. It is filed as ADME, organism-based. Also noted: dose 50 mg/kg, route oral. Summed up: as §1
The nature of series [10]: Toxicity against mouse 3T3 cells by resazurin assay. It is filed as cell-based. The following applies: NIH3T3 cells. The gist of the method: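 Murine 3T3 fibroblasts screened separately from the parasites. Host-cell growth was quantified by resazurin read-out and EC50 determined.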
(In general: The colour change of resazurin is a common sign of viable cells or microbes.)

The nature of series [11]: Half life in mouse at 30 mg/kg, po. It is filed as ADME, organism-based. Set-up: dose 30 mg/kg, route oral. The note with it: in vivo.
A short description of series [12]: Plasma concentration in mouse at 30 mg/kg, po after 1 hr. Also noted: dose 30 mg/kg, route oral. The class given is ADME, organism-based.
In series [13] the test system is Trypanosoma cruzi. Kind of series: Antitrypanosomal activity against Trypanosoma cruzi infected mouse model of acute Chagas disease assessed as parasitemia burden in blood at 50 mg/kg, po administered twice daily for 14 days relative to untreated control. It is filed as functional.
Series [14] in a line: Terminal half life in rat. It is filed as ADME, organism-based. The note with it: in vivo, read-out: beta t1/2 (converted).
Series [15] is described as follows: Terminal half life in mouse. It is filed as ADME, organism-based. The note with it: in vivo, read-out: beta t1/2 (converted).
Series [16] concerns Trypanosoma cruzi. Kind of series: Antitrypanosomal activity against Trypanosoma cruzi Tulahuen infected BALB/c mouse model of acute Chagas disease assessed as parasitemia burden in blood at 50 mg/kg, po administered twice daily 7 days after parasite infection for 21 days measured 100 days postinfection by PCR assay relative to untreated control. Set-up: dose 50 mg/kg. It is filed as functional, organism-based. Summed up: as §2

Activity calls are given as the source filed them. The rule behind the calls is not given here.

Chain of Sterol 14-alpha demethylase (Trypanosoma cruzi (strain CL Brener)) (Q7Z1V1 whole entry, looked up): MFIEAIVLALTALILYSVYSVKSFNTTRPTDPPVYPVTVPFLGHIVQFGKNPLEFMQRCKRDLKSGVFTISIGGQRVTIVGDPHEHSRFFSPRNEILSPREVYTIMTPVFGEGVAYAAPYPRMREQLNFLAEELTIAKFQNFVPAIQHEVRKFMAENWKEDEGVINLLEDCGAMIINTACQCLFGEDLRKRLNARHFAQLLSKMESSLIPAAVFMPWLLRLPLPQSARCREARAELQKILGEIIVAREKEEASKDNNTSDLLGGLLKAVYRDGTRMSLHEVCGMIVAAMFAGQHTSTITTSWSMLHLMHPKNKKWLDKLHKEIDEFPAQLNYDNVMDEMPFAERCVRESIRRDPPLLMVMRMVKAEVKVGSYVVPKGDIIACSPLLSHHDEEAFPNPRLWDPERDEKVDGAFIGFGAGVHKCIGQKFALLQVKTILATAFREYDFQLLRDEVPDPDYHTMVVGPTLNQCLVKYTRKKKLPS
Chain of Sterol 14-alpha demethylase (Q7Z1V1 whole entry): as the sequence (Q7Z1V1 whole entry, looked up) above

Turning to `Nc1cc(-c2ccccc2)ccc1Cn1cncc1CNc1ccc(-c2nc3ccccc3s2)c(-c2ccccc2)c1`, the EC50 (usually the concentration that produces a half-maximal response) in series [1] is 0.4 nM; in series [10] it was over 1000 nM. For the same compound, the outcome in series [2] and in [6] was Active. The concentration in series [3] peaked (Cmax) at 7200 ng/mL. The Activity entry in [4] and in [7] was “Non-toxic” each time. Further, the AUC(0-t) (usually the area under the concentration-time curve up to a stated or last time point) at 4 h in series [5] was found to be 28700 ng·h/mL. For the same compound, the Kd (usually a measure of binding affinity in units of concentration) in [8] was under 2200 nM. For the same compound, the Tmax (commonly the time from dosing to the highest level) in series [9] worked out at 1.7 h.
As for `c1ccc(-c2ccc(Cn3cncc3CNc3ccc(-c4nc5ccccc5s4)c(-c4ccccc4)c3)cc2)cc1`, the EC50 in [1] is 7 nM; in series [10], over 1000 nM. Also, the half-life in [11] is 4 h. Moreover, in series [12], the concentration at 1 h stood at 16 µM. In series [13], the Activity is 1%.
In the case of `CC[C@@H]([C@H](C)O)n1ncn(-c2ccc(N3CCN(c4ccc(OC[C@@H]5CO[C@@](Cn6cncn6)(c6ccc(F)cc6F)C5)cc4)CC3)cc2)c1=O` [POSACONAZOLE], in series [2], the result was Active. Further, the half-life in series [14] and in [15] was 7 h throughout.
With `Nc1cc(-c2ccccc2)ccc1Cn1cncc1CNc1ccc(Cl)c(-c2ccccc2)c1`, the EC50 is 1.2 nM in [1] and over 1000 nM in series [10]. In addition, the peak concentration (Cmax) (commonly the maximum level reached in the sampled fluid or tissue) in [3] came to 2400 ng/mL. In addition, the Activity entry in series [4] and in series [7] was “Non-toxic” in each case. The compound further yielded an AUC(0-t) at 4 h in series [5] of 6300 ng·h/mL. In addition, the result in [6] was Active. In addition, in series [8], the Kd was under 2200 nM. Also, the result in [16] was inactive. Also, in [9], the time to peak (Tmax) worked out at 0.8 h.
As for `CC(C)OC(=O)c1ccc(NCc2cncn2Cc2ccc(-c3ccccc3)cc2)cc1-c1ccccc1`, the values for the EC50 in series [1] and in series [10] were 50 nM and over 10000 nM, respectively.
`c1ccc(-c2ccc(Cn3cncc3CNc3ccc(-c4cncs4)c(-c4ccccc4)c3)cc2)cc1`: the EC50 in [1] is 9 nM; in [10], over 1000 nM.
Taken in the same sequence, the figures for `COC(=O)c1ccc(NCc2cncn2Cc2cccc(F)c2)cc1-c1ccccc1` were 150 nM and over 1000 nM.
In the case of `O=C(OC1CCCCC1)c1ccc(NCc2cncn2Cc2ccc(-c3ccccc3)cc2)cc1-c1ccccc1`, the EC50 in [1] was 10 nM; in [10], over 10000 nM.
Take `c1ccc(Cn2cncc2CNc2cccc(-c3cccnc3)c2)cc1`: the EC50 in [1] was 600 nM; in series [10], over 1000 nM.
The corresponding values for `CCCC(=O)c1ccc(NCc2cncn2Cc2ccc(-c3ccccc3)cc2)cc1-c1ccccc1` are 40 nM and over 10000 nM.
The corresponding values for `CNC(=O)c1ccc(NCc2cncn2Cc2ccc(-c3ccccc3)cc2N)cc1-c1ccccc1` are 12 nM and over 1000 nM.
